The text below walks through data of the array DNA melting data of Ke et al. (doi:10.1101/2024.01.08.574731).

The nature of data set [1]: folding enthalpy; higher = less favourable; fluorescence melt of hairpins on a sequencing array, two-state fit. As to conditions: sodium 0.088 M. The method, boiled down: (§1)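 In 50 mM Na-HEPES pH 8.0 containing 25 mM NaCl, hairpins from the library on a sequenced MiSeq flow cell were imaged for Cy3 fluorescence at 2.5 °C steps up to 60 °C, with Cy3 and quencher oligos annealed. After normalisation to pre-quench Cy3 and to control constructs, two-state fits with bootstrapping gave melting temperature and folding enthalpy. Four replicates were combined by inverse-variance weighting, and fitted temperatures were shifted up by 9.35 °C to match UV melts.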

The nature of data set [2]: melting temperature; fluorescence melt of hairpins on a sequencing array, two-state fit, raised by 9.35 °C to match UV melts. As to conditions: sodium 0.088 M. The method, boiled down:
as §1

With GGGCCGCGAAAGCGTCCC (((.(((....))).))), the folding enthalpy in data set [1] is -20.4 kcal/mol. In data set [2], the Tm is 65.8 °C.

For GGGCCGGGAAACCGACCC (((.(((....))).))), in data set [1], the folding enthalpy was -43.9 kcal/mol. Besides, the Tm in data set [2] worked out at 57.5 °C.

Turning to GGGCCGGGAAACCGGTCC ((.((((....)))).)), the folding enthalpy in data set [1] was -38.3 kcal/mol. Besides, the Tm in data set [2] came out at 68.8 °C.

GGGCCTACGAAAGTACCC (((..(((....)))))): in data set [1], the folding enthalpy was -9.06 kcal/mol. The Tm in data set [2] was found to be 34.7 °C.

As to GGGCCTCGAAAGAGCCC (((.(((....)))))), in data set [1], the folding enthalpy is -37.9 kcal/mol. In addition, in data set [2], the Tm came to 62.3 °C.

For GGGCCTCGAAAGAGCCCC (((.(((....))).))), the folding enthalpy in data set [1] was -15.7 kcal/mol. For the same sequence, the Tm in data set [2] was 57.2 °C.

GGGCCTGGAAACAAGCCC ((((.((....)).)))): the folding enthalpy in data set [1] was -33.3 kcal/mol. Moreover, in data set [2], the Tm stood at 47.4 °C.

GGGCGACGAAAGTCTCCC (((.(((....))).))): the folding enthalpy in data set [1] was -43.2 kcal/mol. Further, in data set [2], the Tm amounted to 53.6 °C.

Consider GGGCGAGCGAAAGCTCCC (((..(((....)))))), for which the folding enthalpy in data set [1] is -13.1 kcal/mol. Also, the Tm in data set [2] was 50.5 °C.

Regarding GGGCGAGGAAACCCGCCC (((((.(....).))))), the folding enthalpy in data set [1] is -34.7 kcal/mol. Also, the Tm in data set [2] was 64.5 °C.

Regarding GGGCGATCGAAAGATCCC (((..(((....)))))), in data set [1], the folding enthalpy was -17.1 kcal/mol. For the same sequence, the Tm in data set [2] is 48.6 °C.

With GGGCGCCGAAAGGCCCCC (((.(((....))).))), the folding enthalpy in data set [1] was -14 kcal/mol. Moreover, the Tm in data set [2] worked out at 65.5 °C.

GGGCGCCGAAAGGCTCCC (((.(((....))).))): the folding enthalpy in data set [1] was -25.7 kcal/mol. The Tm in data set [2] came to 60.7 °C.

For the sequence GGGCGCGAAAGCGTACCC ((((((....)))..))), in data set [1], the folding enthalpy was -13.1 kcal/mol. The Tm in data set [2] was 56.3 °C.

As for GGGCGCGAAAGCGTTCCC ((((((....)))..))), in data set [1], the folding enthalpy is -13.7 kcal/mol. The Tm in data set [2] worked out at 52.3 °C.

Regarding GGGCGGCGAAAGCCCCCC (((.(((....))).))), the folding enthalpy in data set [1] was -16.6 kcal/mol. The Tm in data set [2] is 63.9 °C.

For the sequence GGGCGGGGAAACCCACCC (((.(((....))).))), the folding enthalpy in data set [1] is -40.7 kcal/mol. For the same sequence, the Tm in data set [2] turned out to be 54.6 °C.

As to GGGCGGGGAAACTCGCCC (((((.(....).))))), the folding enthalpy in data set [1] was -41.3 kcal/mol. The Tm in data set [2] came to 67.4 °C.

For GGGCGTGCGAAAGCACCC (((..(((....)))))), the folding enthalpy in data set [1] is -13 kcal/mol. The Tm in data set [2] amounted to 54.4 °C.

Take GGGCGTGGAAACACGTCC ((.((((....)))).)): the folding enthalpy in data set [1] was -36.1 kcal/mol. Moreover, the Tm in data set [2] was determined as 62.1 °C.

In the case of GGGCGTGGAAACGCGCCC (((((.(....).))))), in data set [1], the folding enthalpy is -22.5 kcal/mol. Besides, the Tm in data set [2] came out at 68.3 °C.

For the sequence GGGCTAGGAAACTAGTCC ((.((((....)))).)), the folding enthalpy in data set [1] is -37.6 kcal/mol. The Tm in data set [2] was 52.4 °C.

In the case of GGGCTAGGAAACTGGCCC ((((.((....)).)))), in data set [1], the folding enthalpy is -41.4 kcal/mol. Also, the Tm in data set [2] is 58.2 °C.

In the case of GGGCTCGAAAGAGAACCC ((((((....)))..))), the folding enthalpy in data set [1] was -19.5 kcal/mol. Moreover, the Tm in data set [2] turned out to be 45.2 °C.

With GGGCTCGAAAGAGACCC ((((((....))).))), the folding enthalpy in data set [1] was -20.9 kcal/mol. Besides, the Tm in data set [2] stood at 66.8 °C.

As for GGGCTCGAAAGAGCACCC ((((((....)))..))), in data set [1], the folding enthalpy was -12.2 kcal/mol. In data set [2], the Tm was found to be 58.1 °C.

As to GGGCTCGGAAACGGGTCC ((.(.((....)).).)), in data set [1], the folding enthalpy is -34.5 kcal/mol. The Tm in data set [2] was 48.6 °C.

Consider GGGCTGGGAAACCGGCCC ((((.((....)).)))), for which the folding enthalpy in data set [1] was -29.2 kcal/mol. Moreover, the Tm in data set [2] was 67.2 °C.

For GGGCTGGGAAACCGGCTC (.((.((....)).)).), the folding enthalpy in data set [1] was -19.7 kcal/mol. The Tm in data set [2] was found to be 49.1 °C.

Take GGGCTTCCGAAAGGACCC (((..(((....)))))): the folding enthalpy in data set [1] was -23.4 kcal/mol. In addition, the Tm in data set [2] amounted to 39.9 °C.

In the case of GGGCTTCGAAAGAATCCC (((.(((....))).))), the folding enthalpy in data set [1] is -33 kcal/mol. The Tm in data set [2] was 46.4 °C.

On to GGGCTTGCGAAAGCACCC (((..(((....)))))), for which the folding enthalpy in data set [1] is -15.8 kcal/mol. In data set [2], the Tm worked out at 45.6 °C.

Consider GGGCTTGGAAACAAGTCC ((.((((....)))).)), for which the folding enthalpy in data set [1] was -50.9 kcal/mol. Also, the Tm in data set [2] stood at 54.6 °C.

On to GGGCTTGGAAACGAGTCC ((.((.(....).)).)), for which the folding enthalpy in data set [1] was -32.8 kcal/mol. Further, the Tm in data set [2] was 43.9 °C.

GGGGAAGGAAACTCCCCC ((((.((....)).)))): the folding enthalpy in data set [1] was -24.8 kcal/mol. In addition, the Tm in data set [2] worked out at 46.9 °C.

Consider GGGGACCGAAAGGTTCCC (((.(((....))).))), for which the folding enthalpy in data set [1] is -43.5 kcal/mol. In addition, the Tm in data set [2] stood at 66.3 °C.

For the sequence GGGGACGAAAGTCAGCCC ((((((....)))..))), in data set [1], the folding enthalpy is -15.4 kcal/mol. Also, in data set [2], the Tm came to 49.5 °C.
